High-throughput results: PubChem, several laboratories
A selection: hits, their analogues and other compounds. The true share with any hit is near 0.74%.
Arbovirus anti: blocks arbovirus infection; arbovirus infection cell-based antiviral screen; inhibition, % at 10 µM; 200,000 tested, 0.37% active; AID 1251; in the data active means inhibition above about 30%
G6PDH counter: inhibits Leuconostoc G6PDH, flagging false hits in G6PDH-based assays. Purified L. mesenteroides G6PDH, diaphorase/resazurin coupled fluorescence, 45 min. inhibition, % at 5 µM. 200,000 tested, 0.12% active; in the data active means inhibition above about 50%
Diaph act CS: counter-screen for diaphorase-based assays: diaphorase activators and chemical reducers; Diaphorase/resazurin coupled assay, resorufin fluorescence, 16 min; stronger effect = higher value; 1 = vehicle wells, 0 = NADH-free wells; activation factor at 20 µM; 190,000 tested, 0.005% active; AID 1229;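 active means diaphorase activity raised at least twofold by the compound at 20 µM; inactive means activation factor below 2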
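Material: purified diaphorase enzyme from Clostridium kluyveri; Also added: 0.114 mM NADH and 0.1 mM resazurin, final amounts; Doses: single compound dose of 20 µM, 1% DMSO final; Times: 16 min enzyme reaction, ambient temperature; Detection: resorufin fluorescence, excitation 544 nm, emission 590 nm; Measure: increased resorufin signal from activators or reducing compounds.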
Diaph inh CS: counter-screen for diaphorase-based assays: diaphorase inhibitors and chemical oxidizers. diaphorase resazurin-to-resorufin fluorescence, NADH, 16 min; bacterial (C. kluyveri) enzyme, not human. inhibition, % at 20 µM. 190,000 tested, 0.69% active;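 active means primary screen inhibition at 20 µM above a set limit, cut at about 50% in these data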;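 further: plate controls were DMSO with full reaction for no effect and wells lacking NADH for full effect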
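Test system: Clostridium kluyveri diaphorase enzyme / Quantity: diaphorase at 0.14 U/mL in enzyme working solution / Incubation: 16-min room-temperature incubation before reading / Benchmarks: NADH-free wells as positive control, DMSO-only neutral wells / Signal: resorufin fluorescence 544/590 nm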
HKDC1 inhibitor: HKDC1 (human) hexokinase inhibition | AID 493160 | recombinant HKDC1, G6PDH/diaphorase resazurin coupled fluorescence | Q2TB90 | 340,000 tested, 0.16% active | inhibition, % at 20 µM;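 active means inhibition above about 35% when tested at 20 µM, limit read from the data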;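 further: plate controls were DMSO wells with enzyme for no effect and DMSO wells lacking enzyme for full effect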
Target sequence (Q2TB90 whole entry, looked up): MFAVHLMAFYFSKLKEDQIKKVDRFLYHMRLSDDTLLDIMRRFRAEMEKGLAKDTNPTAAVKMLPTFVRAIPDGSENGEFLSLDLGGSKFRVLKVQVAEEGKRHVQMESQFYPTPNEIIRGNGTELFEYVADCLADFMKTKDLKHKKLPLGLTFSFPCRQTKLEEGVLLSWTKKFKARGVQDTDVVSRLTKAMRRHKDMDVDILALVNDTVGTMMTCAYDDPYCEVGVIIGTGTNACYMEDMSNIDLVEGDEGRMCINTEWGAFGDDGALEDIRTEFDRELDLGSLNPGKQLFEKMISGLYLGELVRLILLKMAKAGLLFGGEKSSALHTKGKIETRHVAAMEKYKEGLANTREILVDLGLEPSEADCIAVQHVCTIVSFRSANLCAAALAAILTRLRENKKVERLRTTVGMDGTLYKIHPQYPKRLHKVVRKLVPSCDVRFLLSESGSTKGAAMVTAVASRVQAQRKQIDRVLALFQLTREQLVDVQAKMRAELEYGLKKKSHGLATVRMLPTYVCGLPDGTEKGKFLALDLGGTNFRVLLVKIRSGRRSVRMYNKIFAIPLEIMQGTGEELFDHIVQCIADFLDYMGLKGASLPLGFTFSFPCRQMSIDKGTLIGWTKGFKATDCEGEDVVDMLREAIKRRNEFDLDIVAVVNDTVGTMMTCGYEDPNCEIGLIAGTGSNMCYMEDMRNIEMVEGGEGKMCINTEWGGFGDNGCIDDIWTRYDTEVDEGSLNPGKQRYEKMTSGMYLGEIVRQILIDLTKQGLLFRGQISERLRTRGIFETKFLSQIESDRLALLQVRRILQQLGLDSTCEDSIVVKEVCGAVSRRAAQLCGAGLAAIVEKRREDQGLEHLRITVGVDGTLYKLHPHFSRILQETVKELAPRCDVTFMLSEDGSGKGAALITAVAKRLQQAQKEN
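Test system: HK5 enzyme. Quantity: 5 µg/mL HK5 final. Reagent: glucose and ATP substrates. Schedule: 90 min reaction incubation at room temperature, dark. Technique: resazurin-to-resorufin fluorescence via G6PDH and diaphorase coupling, 525/613 nm. Control set: DMSO wells with and without enzyme mix.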
HKDC1 act conf: confirmation of human HKDC1 activators; shares compounds with HKDC1 inhibitor; recombinant HKDC1, G6PDH/diaphorase resazurin fluorescence; stronger effect = lower value; inhibition, % at 20 µM; 740 tested, 14% active;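 active means inhibition at or below a set negative limit, negative inhibition meaning the enzyme was activated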
Starred values were filed as active, the others as inactive; x = not tested or not shown.

SMILES	Arbovirus anti	G6PDH counter	Diaph act CS	Diaph inh CS	HKDC1 inhibitor	HKDC1 act conf
Cc1cccn2c(=O)c3cc(C(N)=S)c(=N)n(CCCN4CCOCC4)c3nc12	-9	2	0.8	18	-54	-13
CNc1ncnc(NC)c1[N+](=O)[O-]	x	x	x	x	-6	x
CCOc1cc(CNc2ccc(S(N)(=O)=O)cc2)cc(Cl)c1OC	-1	4	0.9	11	-4	x
Cc1cc2nnc(SCC(=O)Nc3cc(S(=O)(=O)N4CCOCC4)ccc3Cl)n2c2ccccc12	6	1	0.5	48	48*	37
CCc1ccc(S(=O)(=O)/N=C2/C=C(Sc3ncn[nH]3)C(=O)c3ccccc32)cc1	-37	52*	0.5	48	71*	73
CCN(CC)S(=O)(=O)c1ccc(N/N=C(\C)c2ccc(OC)cc2O)nc1	x	x	x	x	31	20
O=C(c1ccco1)N1CCN(C(=O)c2cc(-c3ccncc3)nc3ccc(Br)cc23)CC1	x	x	x	x	0	x
CC(C)Nc1nnc(SCC(=O)Nc2ccc3c(c2)C(=O)c2ccccc2C3=O)s1	-1	5	0.5	52*	43*	53
COC(=O)CCC(=O)OC1(C)C(=O)C2=COC(c3ccc(OC)cc3)=CC2=C(Br)C1=O (stereo not drawn)	x	x	x	x	37*	0
CCc1nn2c(=O)cc(COc3ccc(/C=C4\C(=N)N5N=C(C)SC5=NC4=O)cc3)nc2s1	1	-6	0.7	30	58*	-27
CCCNC(=O)c1ccc2c(=O)n(Cc3ccco3)c(=S)[nH]c2c1	9	-5	0.8	19	0	x
CN1CCc2c(C#N)c(N3CCCCC3)nc(NCc3ccccc3)c2C1	-34	23	0.8	17	12	x
CC(Nc1cccc([N+](=O)[O-])c1)C(=O)Nc1ccc(S(=O)(=O)N2CCCC2)cc1 (stereo not drawn)	x	x	x	x	3	x
Cc1cc2cc(CN(Cc3cccs3)S(=O)(=O)c3ccc4c(c3)OCCO4)c(=O)[nH]c2cc1C	-20	-16	0.9	6	-47	-16
Cc1ccccc1S(=O)(=O)c1c(C)cc(C)n(CC(C)C)c1=O	-12	5	1	2	71*	-6
NC1=NC(=O)C(c2ccccc2)C(=O)N1 (stereo not drawn)	x	x	x	x	-3	x
CCOC(=O)c1c(CC(C)C)csc1NC(=O)c1ccccc1C(=O)O	x	x	x	x	-2	x
CCOc1cc2c(cc1/C=C(/C#N)c1ccc(C(=O)O)cc1)OCO2	2	2	0.9	8	1	x
O=C(NCC1CCN(c2ccc(S(=O)(=O)N3CCOCC3)cc2)CC1)Nc1ccccc1	x	x	x	x	1	x
CC(C)c1nc2oc3c(NCc4ccccn4)ncnc3c2c2c1COC(C)(C)C2	x	x	x	x	35*	-4
Cc1ccc(SC2=C(N(C)C)C(=O)c3ccccc3C2=O)cc1	x	x	x	x	57*	60
O=C1C(Cl)=C(N2CCCCC2)C(=O)C(Cl)=C1c1cnc(N2CCCCC2)s1	3	34	0.4	62*	70*	49
Cc1ccc(S(=O)(=O)N2CCN(c3ncnc4sccc34)CC2)cc1	x	x	x	x	-2	x
CC1=NNC(=O)/C1=C\c1cn(-c2ccccc2)nc1-c1ccc(Cl)cc1	-32	2	0.9	14	37*	2
COc1ccc(N=C2C(=S)N(c3ccc(OC)cc3)C(=NS(=O)(=O)c3ccccc3)N2c2ccccc2)cc1	x	x	x	x	-69	-5
SMILES	Arbovirus anti	G6PDH counter	Diaph act CS	Diaph inh CS	HKDC1 inhibitor	HKDC1 act conf
Oc1ccccc1/C=N/Nc1ccccc1	-20	3	0.8	20	15	x
Cc1oc2c(c1C(=O)c1ccccc1)C(=O)C(=O)c1ccccc1-2	-41	60*	0.4	58*	42*	52
Cc1cccc(N2C(=O)C3CCCN3C2=S)c1C (stereo not drawn)	x	x	x	x	-7	x
O=C(CNC(=O)c1ccc2c(c1)OCCO2)N/N=C/c1ccc(O)cc1O	-5	8	0.8	16	-51	18
O=C(CCCCC(=O)Sc1ccccc1)Sc1ccccc1	x	x	x	x	39*	-4
O=[N+]([O-])c1ccc(-c2csc(N/N=C/c3cccnc3)n2)cc1	-6	-4	1	-2	36*	-25
CCc1cc2c(N3CCN(c4ccccc4)CC3)ncnc2s1	-4	0	0.9	11	11	x
COc1ccccc1N1CCN(CCCNC(=O)Cn2ncc3c([nH]c4ccccc43)c2=O)CC1	x	x	x	x	-4	x
COc1cc(/C=C2\SC(N)=NC2=O)cc(Cl)c1O	x	x	x	x	16	x
CC(=O)n1cc(N(C(=O)CCl)c2ccc(Cl)cc2)c2ccccc21	x	x	x	x	58*	33
CCOC(=O)C1=CC[C@@H](c2cc3cc(OC)ccc3n2C)N(S(=O)(=O)c2ccc(C)cc2)[C@H]1C(=O)OCC	x	x	x	x	3	x
COc1cc2c(cc1O)CC[n+]1cc3c(OC)c(OC)ccc3cc1-2	2	16	1.1	-8	1	x
Cc1nc2oc3c(NCc4ccccn4)ncnc3c2c2c1COC(C)(C)C2	-3	-24	0.9	10	22	x
CC1C/C(=C\c2cccnc2)C(=O)/C(=C/c2cccnc2)C1 (stereo not drawn)	-31	-9	1	0	40*	23
O=c1cc(-c2cccc(Br)c2)nc(-c2ccccc2F)o1	8	5	0.9	7	31	12
COc1ccc(/C=C/C(=O)c2ccc([N+](=O)[O-])o2)cc1OC	x	x	x	x	32	6
CC(=O)NC(c1ccc(Cl)cc1)c1ccc2cccnc2c1O (stereo not drawn)	x	x	x	x	-22	x
CCCCCc1cc(=O)[nH]c(=S)[nH]1	x	x	x	x	-8	x
O=C(N/N=C/c1ccc(N2CCCCC2)o1)c1ccccc1	0	10	0.9	13	3	x
OCC(O)C1OC(c2ccco2)OC(CO)C1O (stereo not drawn)	x	x	x	x	-7	x
O=C(NCc1ccncc1)C(=O)N/N=C/c1ccc(OCc2ccccc2)cc1	-11	-3	0.9	6	-58	-16
CCOC(=O)c1c(C)oc2c1c(CN1CCN(C(=O)OCC)CC1)c(O)c1ccccc12	-11	40	0.6	36	12	x
COc1ncnc2c1oc1nc(C(C)C)c3c(c12)CC(C)(C)OC3	10	6	0.1	88*	53*	43
NC(=O)CN1CCOCCOCCN(CC(N)=O)CCOCCOCC1	-2	5	1	2	1	x
O=C(O)c1cccc(NC2=C(n3nnc4ccccc43)C(=O)c3ccccc3C2=O)c1	x	x	x	x	16	x
CCc1ccc(S(=O)(=O)/N=C2\C=C(Nc3ccc(O)cc3)C(=O)c3ccccc32)cc1	x	x	x	x	32	6
COc1cc(OC)cc(C(=O)NC(=S)NNC(=O)c2cnccn2)c1	-19	-16	0.3	68*	-42	-40*
